Reference: ChEMBL document CHEMBL1122142, “Synthesis and antiinflammatory activity of hexahydrothiopyrano[4,3-c]pyrazoles and related analogues” (J Med Chem, 1982)

Tests used:
Mus musculus [1] = assay: The compound was evaluated for the mouse active Arthus (MAA) reaction activity expressed as inhibitory dose after ip administration; assay type: functional; settings: read-out: ID50 (the source's name)
Outline: (§1)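 CD-1 mice were sensitized ip with a 1:1 Freund's complete adjuvant emulsion containing BSA in saline, 5 weeks before challenge. Compound was suspended in 1% Na CMC in pyrogen-free saline and given as one ip or oral dose 1 h before skin challenge with BSA. Screening doses were 150 mg/kg ip and 300 mg/kg po, with some at 75 or 50 mg/kg ip. Lesions were excised 3.5 h after challenge and weighed against controls.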

Cavia porcellus [2] = assay: Tested in delayed hypersensitivity skin reaction (DHSR) after subcutaneous administration, activity reported as percent inhibition of erythema/induration of lesion; 14/34; assay type: functional
Mus musculus [3] = assay: The compound was evaluated for the mouse active Arthus (MAA) reaction activity for an ip dose of 150 mg/kg in mouse; assay type: functional; settings: route intraperitoneal; outline: as §1
[4] = Therapeutic ratio was determined for intraperitoneal administration; assay type: ADME; settings: ip; read-out: TR
Mus musculus [5] = assay: Inhibition of Mouse active Arthus (MAA) reaction activity was determined for peroral dose of 300 mg/kg in mouse; 21-30%; assay type: functional; settings: route oral
[6] = Acute toxicity as LD50 value was determined in mice administered intraperitoneally; assay type: organism-based; settings: mouse, in vivo, ip
Mus musculus [7] = assay: Mouse active Arthus (MAA) reaction activity was determined for an ip dose of 150 mg/kg in mouse; assay type: functional; settings: route intraperitoneal
Mus musculus [8] = organism: Mus musculus; assay: The compound was evaluated for the mouse active Arthus (MAA) reaction activity expressed as inhibitory dose.; assay type: functional; settings: read-out: ID50 (the source's name); outline: as §1
[9] = Acute toxicity as LD50 value was determined in mice administered orally; assay type: organism-based; settings: mouse, in vivo, po
Mus musculus [10] = assay: The compound was evaluated for the mouse active Arthus (MAA) reaction activity expressed as inhibitory dose after oral administration; assay type: functional; settings: read-out: ID50 (the source's name); outline: as §1
Cavia porcellus [11] = assay: Tested in delayed hypersensitivity skin reaction (DHSR) after subcutaneous administration, activity reported as percent inhibition of erythema/induration of lesion; 18/50; assay type: functional
[12] = Therapeutic ratio was determined for peroral administration; settings: po; read-out: TR
Mus musculus [13] = assay: Inhibition of Mouse Active Arthus reaction following 150 mg/Kg i.p.; 41-60% inhibition.; assay type: functional; settings: for inhibition in vivo at 150 mg/kg: Mus musculus, ip
Cavia porcellus [14] = assay: Tested in delayed hypersensitivity skin reaction (DHSR) after subcutaneous administration, activity reported as percent inhibition of erythema/induration of lesion; 21/6; assay type: functional
Mus musculus [15] = assay: Mouse active Arthus (MAA) reaction activity was determined for an ip dose of 150 mg/kg in mouse; 31-40%; assay type: functional; settings: route intraperitoneal
Cavia porcellus [16] = assay: Tested in delayed hypersensitivity skin reaction (DHSR) after subcutaneous administration, activity reported as percent inhibition of erythema/induration of lesion; 2/0; assay type: functional
Cavia porcellus [17] = assay: Tested in delayed hypersensitivity skin reaction (DHSR) after subcutaneous administration, activity reported as percent inhibition of erythema/induration of lesion; 5/2; assay type: functional
Outline: (§2)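 Male Hartley guinea pigs were sensitized with Mycobacterium tuberculosis in Freund's incomplete adjuvant, injected into each hind footpad and subcutaneously at the neck. After 3 weeks, 1.2 μg PPD was given intradermally. Compound in sesame oil was given sc, 3 animals per group, 30 min before and 5 h after PPD; screening dose 50 mg/kg.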

Mus musculus [18] = assay: Inhibition of Mouse active Arthus (MAA) reaction activity was determined for an ip dose of 150 mg/kg in mouse; 21-30%; assay type: functional; settings: route intraperitoneal
Cavia porcellus [19] = assay: Tested in delayed hypersensitivity skin reaction (DHSR) after subcutaneous administration, activity reported as percent inhibition of erythema/induration of lesion; 6/12; assay type: functional; outline: as §2
Cavia porcellus [20] = assay: Tested in delayed hypersensitivity skin reaction (DHSR) after subcutaneous administration, activity reported as percent inhibition of erythema/induration of lesion; 19/23; assay type: functional
Mus musculus [21] = assay: The compound was evaluated for the mouse active Arthus (MAA) reaction activity for an ip screening dose of 75 mg/kg in mouse; assay type: functional; settings: route intraperitoneal; outline: as §1
Mus musculus [22] = assay: The compound was evaluated for the mouse active Arthus (MAA) reaction activity for peroral screening dose of 150 mg/kg in mouse; assay type: functional; settings: route oral
Cavia porcellus [23] = assay: Tested in delayed hypersensitivity skin reaction (DHSR) after subcutaneous administration, activity reported as percent inhibition of erythema/induration of lesion; 22/51; assay type: functional
Cavia porcellus [24] = assay: Tested in delayed hypersensitivity skin reaction (DHSR) after subcutaneous administration, activity reported as percent inhibition of erythema/induration of lesion; 8/21; assay type: functional; outline: as §2
Cavia porcellus [25] = assay: The compound was evaluated for the delayed hypersensitivity skin reaction (DHSR) activity after subcutaneous administration; 1/0
Cavia porcellus [26] = assay: Tested in delayed hypersensitivity skin reaction (DHSR) after subcutaneous administration, activity reported as percent inhibition of erythema/induration of lesion; 8/11; assay type: functional; outline: as §2
Cavia porcellus [27] = assay: Tested in delayed hypersensitivity skin reaction (DHSR) after subcutaneous administration, activity reported as percent inhibition of erythema/induration of lesion; 4/22; assay type: functional; outline: as §2
Cavia porcellus [28] = assay: Tested in delayed hypersensitivity skin reaction (DHSR) after subcutaneous administration, activity reported as percent inhibition of erythema/induration of lesion; 15/7; assay type: functional
Cavia porcellus [29] = assay: Tested in delayed hypersensitivity skin reaction (DHSR) after subcutaneous administration, activity reported as percent inhibition of erythema/induration of lesion; 9/30; assay type: functional; outline: as §2

COc1ccc(/C=C2\CSCC3C2=NN(CCCN2CCN(C)CC2)C3c2ccc(OC)cc2)cc1.O=C(O)/C=C\C(=O)O (configuration not stated)
ED50 (Mus musculus [1]): 60 mg/kg
Activity (Cavia porcellus [2]): 14
inhibition in vivo at 150 mg/kg (Mus musculus [3]): > 60%

COc1ccc(/C=C2\CS(=O)(=O)CC3C2=NN(CCCN2CCN(C)CC2)C3c2ccc(OC)cc2)cc1.O=C(O)/C=C\C(=O)O (configuration not stated)
ED50 (Mus musculus [1]): 30 mg/kg
selectivity ratio [4]: 9.6
inhibition in vivo at 300 mg/kg (Mus musculus [5]): 21%
LD50 [6]: 280 mg/kg
inhibition in vivo at 150 mg/kg (Mus musculus [7]): > 60%
ED50 (Mus musculus [8]): 30 mg/kg
LD50 [9]: > 1200 mg/kg
ED50 (Mus musculus [10]): 234 mg/kg
Activity (Cavia porcellus [11]): 18
selectivity ratio [12]: > 5.1

CN1CCN(CCCN2N=C3/C(=C/c4ccccc4)CSCC3C2c2ccccc2)CC1.O=C(O)/C=C\C(=O)O (configuration not stated)
Inhibition (Mus musculus [13]): 41%
Inhibition (Cavia porcellus [14]): 21%

CSc1ccc(/C=C2\CSCC3C2=NN(C(C)=O)C3c2ccc(SC)cc2)cc1 (configuration not stated)
inhibition in vivo at 150 mg/kg (Mus musculus [15]): 31%
Activity (Cavia porcellus [16]): 2

CC(C)n1nc(-c2cccc(C(F)(F)F)c2)c2c1/C(=C/c1cccc(C(F)(F)F)c1)CS(=O)(=O)C2
Activity (Cavia porcellus [17]): 5
inhibition in vivo at 150 mg/kg (Mus musculus [18]): 21%

CCCCN1N=C2/C(=C/c3cccnc3)CSCC2C1c1cccnc1 (configuration not stated)
Activity (Cavia porcellus [19]): 6
inhibition in vivo at 150 mg/kg (Mus musculus [3]): < 20%

Cc1ccc(/C=C2\CS(=O)(=O)Cc3c(-c4ccc(C)cc4)nn(CC(F)(F)F)c32)cc1
Activity (Cavia porcellus [20]): 19
inhibition in vivo at 75 mg/kg (Mus musculus [21]): > 60%
inhibition in vivo at 150 mg/kg (Mus musculus [22]): < 20%

CN1CCN(CCCN2N=C3/C(=C/c4ccccc4)COCC3C2c2ccccc2)CC1 (configuration not stated)
Activity (Cavia porcellus [23]): 22

CC(=O)N1N=C2/C(=C/c3ccccc3)CS(=O)(=O)CC2C1c1ccccc1 (configuration not stated)
inhibition in vivo at 150 mg/kg (Mus musculus [13]): 41%
Activity (Cavia porcellus [24]): 8

CCCN1N=C2/C(=C/c3ccccc3)CSCC2C1c1ccccc1 (configuration not stated)
Activity (Cavia porcellus [25]): 1
inhibition in vivo at 150 mg/kg (Mus musculus [18]): 21%

CCCN1N=C2/C(=C/c3cccc(C(F)(F)F)c3)CS(=O)(=O)CC2C1c1cccc(C(F)(F)F)c1 (configuration not stated)
Activity (Cavia porcellus [26]): 8
inhibition in vivo at 150 mg/kg (Mus musculus [13]): 41%

CC(C)N1N=C2/C(=C/c3cccc(C(F)(F)F)c3)CS(=O)(=O)CC2C1c1cccc(C(F)(F)F)c1 (configuration not stated)
inhibition in vivo at 150 mg/kg (Mus musculus [15]): 31%
Activity (Cavia porcellus [27]): 4

Cc1ccc(/C=C2\CS(=O)(=O)CC3C2=NN(CC2CC2)C3c2ccc(C)cc2)cc1 (configuration not stated)
inhibition in vivo at 150 mg/kg (Mus musculus [22]): < 20%
Activity (Cavia porcellus [28]): 15

CCCN1N=C2/C(=C/c3ccccc3)COCC2C1c1ccccc1 (configuration not stated)
inhibition in vivo at 150 mg/kg (Mus musculus [18]): 21%
Activity (Cavia porcellus [29]): 9
